Experimental data from different studies.
Protocols differ between the studies behind these lines.
Target: Activin receptor type-2A (ACVR2A, Homo sapiens, UniProt P27037)

CC(C)(C)c1nc(-c2cccc(NS(=O)(=O)c3c(F)cccc3F)c2F)c(-c2ccnc(N)n2)s1
remaining activity (enzyme activity; inhibitor; radiometric; 1 µM): 9%

Cn1c2c(Cl)c(Cl)ccc2c2cc(N)[nH]c(=O)c21
ΔTm (thermal stability; DSF; 10 µM): 0.6 °C

COc1cccc(CNC(=O)c2nc3scc(COCc4ccc(C(=O)O)cc4)c3c(=O)[nH]2)c1
remaining binding (cell-free assay; competition with immobilised ligand; 1 µM): 92.9%

Cn1c2c(Cl)c(Cl)ccc2c2cc[nH]c(=O)c21
ΔTm (thermal stability; DSF; 10 µM): 2.7 °C

CN1CC(Oc2cnc(C#N)cc2-c2ccn3nc(NC(=O)C4CC4)cc3c2)C1
inhibition (enzyme activity; inhibitor; 1 µM): 7%

CCN1CCC2(CC1)NC(=O)c1c(c3ccc(Cl)c(Cl)c3n1C)C2C#N (racemic)
ΔTm (thermal stability; DSF; 10 µM): 0.1 °C

COc1cc(Cl)c(C(=O)N[C@@H](CN[C@H]2CC[C@@H](N)CC2)Cc2ccc(C#N)cc2)cc1-c1ccc(CN[C@H](C)c2ccc(C)cc2)o1
remaining activity (enzyme activity; inhibitor; 1 µM): 94%

CC(C)(C)c1nc2c(s1)c1nc(N)ncc1c1ccc(NS(=O)(=O)c3c(F)cccc3F)c(F)c12
remaining activity (enzyme activity; inhibitor; radiometric; 1 µM): 74%

CCC(=O)N[C@H]1CC[C@@H](C(=O)N(C)c2ccc(-c3nc4ccccc4o3)cc2)C1
remaining binding (cell-free assay; competition with immobilised ligand; 1 µM): 98%

Cc1ccc(C(=O)Nc2ccc(CN3CCN(C)CC3)c(C(F)(F)F)c2)cc1C#Cc1cnc2cccnn12
remaining activity (enzyme activity; 23.5 nM): 86%

Cc1ccc(C(=O)NCc2ccsc2)cc1C#Cc1cn(C(C)C)c2ncnc(N)c12
activity vs control (enzyme activity; inhibitor; 1 µM): 93%

Nc1ncnc2occ(-c3ccc(NC(=O)Nc4cc(C(F)(F)F)ccc4F)cc3)c12
remaining signal (cell-free assay; 20 µM): 45%
